Screens deposited in PubChem BioAssay by several laboratories.
Sampled rows, rich in hits. Any-hit rate of the full collection: about 11%.
D1 mod: allosterically modulates the human D1 dopamine receptor. P21728. B-score at 10 µM. HEK293 D1, CRE-luciferase, dopamine EC30 potentiation; actives deviate in either direction. 5.9% of 58,000 active;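 active = luminescence count or its row- and column-corrected plate score outside the 99.7% band of the plate's sample wells, on either side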
M1 antagonist: blocks the rat M1 muscarinic receptor response to acetylcholine; 3.4% of 64,000 active; B-score at 10 µM; AID 628; P08482; CHO-M1 cells, Fluo-4 calcium, ACh EC80 antagonist mode; active compounds read low;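 active = calcium fluorescence response, raw or row-and-column corrected B-score, differing from the plate sample mean either way at a set confidence level, mostly lower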
M1 ag: agonists of M1 muscarinic receptor; CHO-M1 cells, Fluo-4 calcium fluorescence, agonist mode; active compounds read high; 3% of 64,000 active; B-score at 10 µM;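 active = fluorescence rise, raw or as B-score row- and column-corrected plate score, outside the 99.7% band of its plate's samples, either direction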
RORA act: activates the human nuclear receptor RORA | P35398 | 1.5% of 65,000 active | activation, % at 10 µM | CHO-K1 Gal4-RORA LBD luciferase reporter, luminescence; percent increase over mock-subtracted basal signal;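 active = activation above the mean of all tested compounds plus 3 SD, cut at about 49% in these data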
mHtt clearance: compounds clearing mutant huntingtin protein | HeLa Exon1htt(103Q)mCFP, aggregate imaging; zero = plate's median compound well | inhibition, % at 1.5 µM | 0.42% of 47,000 active | AID 853;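 active = inhibition of aggregate fluorescence above about 70%, also judged a hit by eye on the cell image, limit read from the data, passing the limit was not always enough; inconclusive = no rule stated for this call; inactive = not judged a hit on image review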;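 also: cells exposed to compound for three days before fixation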
SF-1 act: activates the human nuclear receptor SF-1; Q13285; CHO-K1 Gal4-SF-1 LBD luciferase reporter; % increase over DMSO SF-1-specific signal; activation, % at 10 µM; 1.9% of 65,000 active; AID 522;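 active = activation above the mean activation of all tested compounds plus 3 SD, cut at about 50% in these data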
Target sequence (Q13285 whole entry, looked up, the tested form may be a part): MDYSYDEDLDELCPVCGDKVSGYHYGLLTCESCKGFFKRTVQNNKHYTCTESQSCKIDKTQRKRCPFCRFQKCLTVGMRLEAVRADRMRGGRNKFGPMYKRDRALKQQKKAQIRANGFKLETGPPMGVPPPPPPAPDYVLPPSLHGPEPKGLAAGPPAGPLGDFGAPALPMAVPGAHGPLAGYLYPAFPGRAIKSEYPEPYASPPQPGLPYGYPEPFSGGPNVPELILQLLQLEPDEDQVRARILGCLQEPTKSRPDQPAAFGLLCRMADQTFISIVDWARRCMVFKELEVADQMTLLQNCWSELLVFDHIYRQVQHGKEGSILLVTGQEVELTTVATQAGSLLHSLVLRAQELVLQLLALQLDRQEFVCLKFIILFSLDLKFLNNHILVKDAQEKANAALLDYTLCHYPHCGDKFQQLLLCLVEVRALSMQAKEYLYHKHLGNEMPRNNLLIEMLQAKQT
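material = CHO-K1 cells with Gal4–hSF-1 LBD chimera plus Gal4-driven luciferase | compound = 10 µM single point, 1% DMSO | incubation = 20 h compound exposure at 37 °C after 1 h cell settling | measured by = SteadyLite luciferase luminescence | evaluation = percent activation relative to DMSO median and mock-transfected background | control set = DMSO negative control and −SF1 background wells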
M1 ag confirm: rat M1 muscarinic agonism, confirmation; shares compounds with M1 ag; CHO-M1 cells, Fluo-4 calcium fluorescence, agonist mode; actives lie on both sides; fluorescence change (max-min) at 10 µM; 19% of 1,700 active; AID 1488;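 active = fluorescence change differs from the solvent-only DMSO control mean at a set confidence level in both duplicate runs; inconclusive = differs from solvent-only control mean in just one of two runs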;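 also: an EC20 dose of acetylcholine follows compound addition during the same imaging run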
M4 agonist ctr: activates rat M4 receptor in counter-screen for M1 agonists. shares compounds with M1 ag. CHO M4/Gqi5 cells, Fluo-4 calcium fluorescence, agonist mode; actives lie on both sides. fluorescence change (max-min) at 10 µM. 9% of 1,700 active. AID 1741;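 active = fluorescence change differing from the plate's solvent-only control wells at 99.7% confidence in both duplicates, whether higher or lower; inconclusive = differs from solvent controls in only one of two duplicates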
Of the large screens only hits and unclear results are named; the others gave an inactive call (follow-up assays come after a bar, where shown).

Cc1cc(C(=O)CN2C(=O)NC(Cc3c[nH]c4ccccc34)C2=O)c(C)n1C (configuration not stated)	none (no result: mHtt clearance)
Cc1cccc(N=c2oc3cc(O)ccc3cc2C(N)=O)c1	M1 ag 5.4 (no result: mHtt clearance) | M1 ag confirm inactive | M4 agonist ctr inactive
Cc1ccc2cc(CN(CC3CCCO3)S(=O)(=O)c3c(C)ccc4nsnc34)c(=O)[nH]c2c1 (configuration not stated)	none
COC(=O)c1ccccc1NC(=O)CSc1nnc(Cc2ccc(Cl)cc2)o1	none (no result: mHtt clearance)
Cc1cc(C)nc(Sc2ncnc3sc4c(c23)CCC4)n1	none (no result: D1 mod, M1 antagonist, M1 ag, RORA act, SF-1 act)
COc1ccc(CNc2nc3c(c(=O)n(Cc4ccc(Br)cc4)c(=O)n3C)n2C)cc1	D1 mod -2.7, M1 ag 3.4 | M1 ag confirm inactive | M4 agonist ctr inactive
CCn1c(SCC(=O)N2CCOCC2)nc2oc3c(Cl)cc(Cl)cc3c(=O)c2c1=O	M1 ag 4.36 | M1 ag confirm inactive | M4 agonist ctr inactive
CCC(=O)N1CCNC(=O)C1CC(=O)Nc1ccc(C)c(Cl)c1 (configuration not stated)	none
COc1ccc(C2C(C(C)=O)=C(C)N=c3s/c(=C\c4cc(C)n(C)c4C)c(=O)n32)c(OC)c1 (configuration not stated)	M1 ag 144 | M1 ag confirm 458 | M4 agonist ctr inconclusive
COc1ccccc1CCn1cnc2c3cc(C)ccc3n(C)c2c1=O	M1 ag 1.8 (no result: D1 mod, mHtt clearance) | M1 ag confirm inconclusive | M4 agonist ctr inactive
Cc1cccc2cc(C(c3nnnn3Cc3ccccc3)N3CCN(c4ccccc4)CC3)c(=O)[nH]c12 (configuration not stated)	M1 ag 6.4 (no result: mHtt clearance) | M1 ag confirm inconclusive | M4 agonist ctr inconclusive
Cc1nn(C)c(C)c1NC(=O)CCSc1nc(-c2ccco2)cc(C(F)(F)F)n1	M1 antagonist -3.74, M1 ag 34 | M1 ag confirm inactive | M4 agonist ctr inactive
C=CCNC(=O)C1CCN(S(=O)(=O)c2ccc(Br)cc2)CC1	none (no result: mHtt clearance)
Cc1ccc(-n2c(C)nnc2SCC(=O)Nc2ccccc2)cc1	none (no result: D1 mod, M1 antagonist, M1 ag, RORA act, SF-1 act)
CCOc1ccc(C2=CS/C(=C(\C#N)c3nnc4n3CCCCC4)N2CC)cc1	M1 ag 3.83 | M1 ag confirm inactive | M4 agonist ctr inactive
C=CCNc1ncnc2c1[nH]c1ccc(C)cc12	M1 ag 4.24 | M1 ag confirm inactive | M4 agonist ctr inactive
COC(=O)c1ccccc1NC(=O)CN(C)S(=O)(=O)c1ccc(OC)c(C)c1	none (no result: mHtt clearance)
CCOC(=O)C1CCCN(c2ncnc3c2oc2ccccc23)C1 (configuration not stated)	M1 antagonist -3.34, M1 ag 4.21 | M1 ag confirm inactive | M4 agonist ctr inactive
O=C(Cn1c(CN2CCCCC2)nc2ccccc2c1=O)NCc1ccco1	none (no result: mHtt clearance)
CCOC(=O)Cn1c(=O)c2c(nc(Br)n2Cc2ccccc2)n(C)c1=O	none (no result: mHtt clearance)
CCCCOCCCn1c(-c2ccco2)nc2nc3ccccc3nc21	M1 ag 4.2 | M1 ag confirm inconclusive | M4 agonist ctr inactive
CCCOc1ccc2ccccc2c1/C=N/n1c(C)nnc1-n1nc(C)cc1C	M1 ag 3.4 (no result: D1 mod, mHtt clearance) | M1 ag confirm inconclusive | M4 agonist ctr inactive
COc1cc(NC(=O)c2ccccc2)c(OC)cc1NC(=O)CN1CCN(c2ccccn2)CC1	M1 ag 5.9 | M1 ag confirm inactive | M4 agonist ctr inactive
CCOC(=O)c1cncc(NC(=O)c2ccccc2)c1	none (no result: mHtt clearance)
O=C(Nc1nccs1)c1cc(N2CCOCC2)nc2ccccc12	M1 ag 3.1 (no result: mHtt clearance) | M1 ag confirm inactive | M4 agonist ctr inactive
O=C(CCn1c(=O)sc2ccccc21)NCc1ccc2c(c1)OCO2	none (no result: mHtt clearance)
O=C(Nc1ccc(N2CCOCC2)cc1)c1ccncc1	none (no result: D1 mod, M1 antagonist, M1 ag, RORA act, SF-1 act)
COc1ccc(C(=O)Nc2ccc(Cl)cc2C(=O)NCc2ccco2)cc1OC	M1 ag 13 | M1 ag confirm inactive | M4 agonist ctr inactive
CCC(Sc1nnc(-c2ccc(C)c(Cl)c2)n1CC)C(=O)Nc1nccs1 (configuration not stated)	M1 ag 5.25 (no result: mHtt clearance) | M1 ag confirm inactive | M4 agonist ctr inactive
